Compound activity deposited in PubChem by several laboratories.
Shown are actives, neighbours in structure and some others; about 7.2% of the full set was active somewhere.
tolC growth inh: E. coli tolC mutant growth inhibition; E. coli BW25113 tolC mutant growth, OD615; growth inhibition, % at 10 µM (by protocol); 65,000 tested, 2.2% active; AID 573;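 active means growth inhibition at or above a cutoff equal to the mean over every tested compound plus 3 SD, cut at about 60% in these data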;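 further: growth measured after 20 h incubation at 37 °C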
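Test system: E. coli BW25113 ΔtolC::kan bacteria; incubation: 37 °C, 20 h exposure; medium: LB broth supplemented with 50 µg/mL kanamycin; read-out basis: percent growth inhibition; signal: A615 absorbance measurement; compound: 10 µM final, single dose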
E coli WT exp: growth inhibitors of E. coli BW25113 wild type; OD600 absorbance; growth inhibition, % at 100 µM; 98,000 tested, 0.15% active; AID 710;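 active means growth inhibition above about 50% at one test dose, limit read from the data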;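 further: growth measured after 20 h incubation at 37 °C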
PostGolgi ctrl: inhibits growth of the yeast control strain; efflux-deficient yeast background strain, growth absorbance A615, 16 h; inhibition, % at 10 µM; 98,000 tested, 5% active
PLAP act: activates human placental alkaline phosphatase; purified PLAP enzyme, luminescent substrate read-out; active compounds read high; P05187; AID 696; 96,000 tested, 1.2% active; activation fold at 20 µM; in the data active means activation fold above about 2
Target sequence (P05187 whole entry, looked up): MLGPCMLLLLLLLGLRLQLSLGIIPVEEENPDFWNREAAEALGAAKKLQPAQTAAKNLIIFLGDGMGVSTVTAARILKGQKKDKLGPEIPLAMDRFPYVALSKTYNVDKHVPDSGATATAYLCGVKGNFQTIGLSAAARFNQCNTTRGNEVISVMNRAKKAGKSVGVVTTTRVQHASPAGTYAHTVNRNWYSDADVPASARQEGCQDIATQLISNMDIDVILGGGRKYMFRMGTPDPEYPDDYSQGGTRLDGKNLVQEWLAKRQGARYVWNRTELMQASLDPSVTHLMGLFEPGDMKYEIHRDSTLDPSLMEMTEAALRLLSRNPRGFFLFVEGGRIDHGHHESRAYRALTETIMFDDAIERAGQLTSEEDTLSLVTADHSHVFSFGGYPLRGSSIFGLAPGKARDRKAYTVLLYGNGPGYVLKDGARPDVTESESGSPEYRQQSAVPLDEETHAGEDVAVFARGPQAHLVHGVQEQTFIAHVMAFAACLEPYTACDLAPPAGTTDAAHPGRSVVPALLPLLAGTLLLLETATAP
PostGolgi yeast: growth inhibition of a yeast mutant, post-Golgi transport screen; 98,000 tested, 0.9% active; inhibition, % at 10 µM; post-Golgi transport phenotypic cell assay;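 further: yeast cells grown in 1536-well plates; yeast grown about 18 h at 30C before absorbance read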
The depositor's hits bear a star; . = not tested or not shown. Unless noted, no stated cut-off is given here; in the data, active means inhibition above about 30%; inactive means the rest.

SMILES	tolC growth inh	E coli WT exp	PostGolgi ctrl	PLAP act	PostGolgi yeast
CCOc1cc(C)c(S(=O)(=O)Nc2ccc(F)cc2)cc1C	.	12	52*	0.9	-4
Nc1nn(S(=O)(=O)c2cccc3nsnc23)cc1-c1ccc(Br)cc1	58	-8	72*	0.8	79*
COc1cccc(N2CCN(CC(=O)Nc3nnc(-c4ccccc4)s3)CC2)c1	36	-13	11	2*	-3
CC(=O)N(CCO)Cc1cc2cc(C)cc(C)c2[nH]c1=O	-2	-6	12	1	-15
O=C(Nc1ccc(N2CCOCC2)cc1N1CCOCC1)c1ccco1	-6	-4	44*	1	-7
O=C(CCC(=O)OCC(=O)c1ccc(F)cc1)NC1CCCCC1	.	6	4	1	40*
Cn1nnnc1Sc1nc(-c2cccnc2)nc2ccccc12	10	.	.	.	.
COc1ccc(-c2cnc(SCC(=O)Nc3ccc4c(c3)OCO4)n2Cc2ccco2)cc1	66*	-19	12	1.8	-5
CCCOc1ccccc1N/C(=N/c1nc(C)cc(C)n1)NC(=O)COc1ccc(OC)cc1	.	-18	7	2.4*	40*
C=CCc1cccc2cc(C(=O)N(CC)CC)c(=O)oc12	-5	-5	1	1.1	-15
O=C(c1ccco1)N1CCN(c2ncnc3c2[nH]c2ccc(Br)cc23)CC1	65*	-7	19	0.9	11
O=[N+]([O-])c1ccc(Oc2cccc(Br)c2)c2ccncc12	.	-6	79*	0.7	8
N#Cc1nc(COc2ccccc2Cl)oc1NCc1cccnc1	.	8	47*	1.1	59*
CC(C)Oc1ccc(C2CNC(=O)C2)cc1 (stereo not drawn)	1	3	33*	0.9	-5
O=C(Nc1cc(C(F)(F)F)ccc1Cl)C1CCN(c2nnc(-n3cccc3)s2)CC1	8	-3	39*	.	6
CC(=O)c1cccc(NC(=O)NC(C)c2ccncc2)c1 (stereo not drawn)	-16	-4	-3	2.2*	4
Cc1occc1C(=O)N/N=C/c1c[nH]c2ccccc12	.	3	4	0.9	0
Cc1ccc(C)n1-c1ccc(-c2nnc3n2CCCCC3)s1	9	1	-3	1.6	1
COC(=O)c1ccccc1NC(=O)CN1CCC(NC(=O)c2ccccc2C)CC1	12	2	7	1.4	17
COc1nc2c(C)cccc2cc1-c1noc(-c2ccncc2)n1	-3	.	.	1.1	.
Cc1cccc(NC(=O)C2CCN(c3nccc(C)n3)CC2)c1	13	3	3	0.9	-3
Cc1ccc(C23CC4CC(CC(NC(=O)N5CCN(C)CC5)(C4)C2)C3)cc1	11	11	7	1.6	2
COc1ccc(-c2noc(CSc3nnc(Cc4ccccc4)n3-c3ccc(Cl)cc3)n2)cc1	.	-18	28	1.5	-2
CCc1ccc2nc(Nc3nc(COC)cc(=O)[nH]3)nc(C)c2c1	.	1	9	2.5*	13
CC1CCC(C(=O)NC(C(=O)NCc2cccnc2)C(C)C)CC1 (stereo not drawn)	.	5	4	1.1	2
SMILES	tolC growth inh	E coli WT exp	PostGolgi ctrl	PLAP act	PostGolgi yeast
Oc1ccc(Cl)cc1Cc1cc(Cl)ccc1O	100*	.	.	.	.
CCOC(=O)c1c(C)nc2c(c1-c1ccccc1)C(=O)c1ccccc1-2	.	-10	35*	1	1
Cn1cc([N+](=O)[O-])c(C(=O)Nc2ccc(Br)cn2)n1	.	13	4	0.8	2
CCS(=O)(=O)n1nc(-c2ccc(Cl)cc2)nc1SC	.	12	-5	1	4
CCCOc1cc(N(CC)CC)ccc1/C=C(/C#N)c1nc2ccc(C)cc2[nH]1	.	-25	17	0.8	-3
N#Cc1nc(Cc2cccc3ccccc23)oc1N1CCCCC1	51	-24	36*	0.9	-3
COc1ccc2c(C)nc(Nc3nc(C)c(C)c(=O)[nH]3)nc2c1	.	4	66*	1.9	-7
COc1ccc(CN(C(=O)CN2C(=O)COc3ccccc32)C2CCCC2)c(OC)c1	71*	-5	26	1.5	-4
Cc1cc(C)cc(OCC(=O)Nc2cccc(C(=O)O)c2)c1	.	-7	3	1	4
COc1c(F)c(F)c(C(=O)Nc2ccc(N3CCN(Cc4ccccc4)CC3)cc2)c(F)c1F	.	-2	5	1	-1
CCC(C)NC(=O)C1CCN(S(=O)(=O)c2cccs2)CC1 (stereo not drawn)	.	7	3	1.3	-3
CCN1C(=O)CSC1=NC1C2CC3CC(C2)CC1C3 (stereo not drawn)	88*	7	12	0.9	-5
N#C/C(=C/c1ccc(N2CCCCCC2)o1)c1ccc(F)cc1	35	-15	5	.	30*
CCCc1cc(=O)oc2cc(C)cc(O)c12	.	22	19	1	-10
CN(C1CCCCC1)S(=O)(=O)c1ccc(NC(=O)C2CCCCC2C(=O)O)cc1 (stereo not drawn)	25	4	33*	1.4	-6
CN(C)c1nc(N2CCN(c3ccc(F)cc3)CC2)c(C#N)c(=O)o1	.	6	8	1.3	1
COc1cccc(-c2cc(C(F)(F)F)nc(-n3cc(Cl)cn3)n2)c1	.	-3	10	0.9	17
O=C(OCCN1C(=O)c2ccccc2C1=O)C1CCN(S(=O)(=O)c2cccs2)CC1	11	-6	15	1.3	-7
O=C(N1CCN(c2cccc(Cl)c2)CC1)C1(S(=O)(=O)c2ccc(Cl)cc2)CC1	.	-7	90*	1.7	80*
CCn1c(SCC(=O)N2CCCC2)nnc1-c1ccc(S(=O)(=O)N2CCCCCC2)cc1	0	7	-1	1.5	-3
O=c1cc2c(nn1Cc1ccccc1Cl)-c1ccccc1CC2	.	-13	43*	1.6	14
C=CCc1c(C)nc(SC)nc1Nc1ccc(C(C)=O)cc1	22	-11	31*	1.6	6
N#Cc1nc(COc2ccccc2Cl)oc1N1CCCCCC1	10	-3	7	.	0
Cc1cccc(-c2c3c(=O)n(C)c(=O)n(C)c3c3nnc4ccccc4n23)c1	-11	.	.	.	.
Cn1c(=O)c2c(nc(CN3CCc4ccccc4C3)n2Cc2cccc(Cl)c2)n(C)c1=O	32	-4	33*	1.4	5
O=C(Nc1ccccc1)OCC1CCCN2CCCCC12 (stereo not drawn)	-8	2	5	1	7
O=C(Nc1ccc2oc(-c3ccccc3F)nc2c1)c1ncn[nH]1	.	-3	1	.	-2
COC(=O)c1ccc(NC(=O)c2ccccc2N(C)S(=O)(=O)c2ccccc2)cc1	.	-4	0	1.1	10
COc1cccc(-c2noc(-c3cccs3)n2)c1	94*	-8	3	0.7	-1
Cn1c(NC(=O)c2cccnc2)nc2ccccc21	14	-1	13	2*	-7
